Experimental data published in ChEMBL document CHEMBL1140341, “Synthesis and radioligand binding studies of C-5- and C-8-substituted 1-(3,4-dimethoxybenzyl)-2,2-dimethyl-1,2,3,4-tetrahydroisoquinoliniums as SK channel blockers related to N-methyl-laudanosine and N-methyl-noscapine” (J Med Chem, 2005).

Legend:
[1] = biological target: Small conductance calcium-activated potassium channel (Rattus norvegicus) (UniProt P70604+P70606+P70605); assay: Displacement of [125I]apamin from calcium-activated potassium (SK) channels of rat cortex at 10 uM
In short: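 Rat cortical synaptosomes (0.2 mg protein/mL) in 10 mM Tris-HCl pH 7.5 with 5.4 mM KCl and 0.1% BSA. Incubated 1 h at 0 °C with about 10 pM 125I-apamin and 10 μM drug. Filtered on polyethylenimine-coated GF/C filters, washed twice, counted by scintillation. Nonspecific binding defined with 0.1 μM unlabeled apamin; filter binding without synaptosomes subtracted.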

[2] = biological target: Small conductance calcium-activated potassium channel (Rattus norvegicus, UniProt P70604+P70606+P70605); assay: Inhibition of [125I]apamin binding to calcium-activated potassium (SK) channel of rat cortex
In short: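 Cortical synaptosomes (0.2 mg protein/mL), Tris-HCl 10 mM pH 7.5 buffer with 5.4 mM KCl and 0.1% BSA. 1 h at 0 °C with ±10 pM 125I-apamin and nine drug concentrations (10-4–10-7 M); run for drugs displacing at least 20% at 10 μM. Polyethylenimine-coated GF/C filtration, scintillation counting. Nonspecific binding with 0.1 μM apamin; curve-fitted.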

Displacement [1]	IC50 [2]	Ki [2]	Compound
26%	35.2 µM	6.8 µM	COc1ccc(CC2c3c(Br)cccc3CC[N+]2(C)C)cc1OC.[I-] (stereo not given)
23%	50 µM	9.3 µM	COc1ccc(CC2c3c(Cl)cccc3CC[N+]2(C)C)cc1OC.[I-] (stereo not given)
24%	28.4 µM	5.5 µM	COc1ccc(CC2c3c(C)cccc3CC[N+]2(C)C)cc1OC.[I-] (stereo not given)
9%			COc1ccc(CC2c3c(cccc3OC)CC[N+]2(C)C)cc1OC (stereo not given)
55%	8.6 µM	1.6 µM	COc1ccc(CC2c3c(cccc3C(C)C)CC[N+]2(C)C)cc1OC.[I-] (stereo not given)
44%	13.6 µM	2.6 µM	CCc1cccc2c1C(Cc1ccc(OC)c(OC)c1)[N+](C)(C)CC2.[I-] (stereo not given)
2%			CCc1cccc2c1C(Cc1ccc(OC)c(OC)c1)N(C)CC2 (stereo not given)

Further lines, the compound ahead of its results:

Compound	Displacement [1]	IC50 [2]	Ki [2]
COc1ccc(CC2c3cccc(Br)c3CCN2C)cc1OC (stereo not given)	1%		
COc1ccc2c(c1OC)C(=O)OC2C1c2c(cc3c(c2OC)OCO3)CC[N+]1(C)C.[I-] (stereo not given)	27%	14.1 µM	3.6 µM
COc1ccc(CC2c3sc(C)cc3CC[N+]2(C)C)cc1OC (stereo not given)	18%		
COc1ccc(CC2c3sccc3CC[N+]2(C)C)cc1OC (stereo not given)	15%		
COc1ccc(CC2c3cccc(Cl)c3CC[N+]2(C)C)cc1OC (stereo not given)	27%	39.6 µM	7.6 µM
COc1ccc(CC2c3c(cccc3OC)CCN2C)cc1OC (stereo not given)	1%		
COc1ccc(CC2c3sccc3CCN2C)cc1OC (stereo not given)	2%		
COc1ccc(CC2c3cccc(Br)c3CC[N+]2(C)C)cc1OC (stereo not given)	29%	25.4 µM	4.9 µM
COc1ccc(CC2c3cccc(Cl)c3CCN2C)cc1OC (stereo not given)	8%		
COc1ccc(CC2c3c(C)cccc3CCN2C)cc1OC (stereo not given)	10%		
COc1ccc(CC2c3c(Br)cccc3CCN2C)cc1OC (stereo not given)	10%		
COc1ccc(CC2c3c(cccc3C(C)C)CCN2C)cc1OC (stereo not given)	10%		
COc1ccc(C[C@H]2c3cc(OC)c(OC)cc3CC[N+]2(C)C)cc1OC.[I-] [LAUDANOSINE METHIODIDE]	57%	8.7 µM	1.6 µM
COc1ccc(CC2c3sc(C)cc3CCN2C)cc1OC (stereo not given)	1%		
COc1ccc(CC2c3c(Cl)cccc3CCN2C)cc1OC (stereo not given)	5%		
